Laboratory results from ChEMBL document CHEMBL1152398, “Labdane diterpenoid glycosides from Alpinia densespicata and their nitric oxide inhibitory activities in macrophages” (J Nat Prod, 2009).
Activity calls are given as the source filed them. The calls are words filed in the database; no cut-off is given here.

What was measured:
RAW264.7 = assay: Antiinflammatory activity in mouse RAW264.7 cells assessed as inhibition of LPS-induced nitric oxide production after 24 hrs by Griess reagent assay; type: functional, cell-based; conditions: RAW264.7, 24 h
Summary of the method: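 RAW264.7 murine macrophages grown in DMEM with 10% heat-inactivated FBS at 37 °C, 5% CO2. After 24 h, medium renewed; compounds added at 0, 1, 5, 10 or 20 µg/mL with LPS 1 µg/mL, then 24 h incubation. Supernatant nitrite measured with Griess reagent, absorbance 540 nm. Results given as percent of untreated control. Mean ± SD of three experiments, each in triplicate.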

HeLa = assay: Cytotoxicity against human HeLa cells at 20 uM by modified MTT assay; type: functional, cell-based
KB = assay: Cytotoxicity against human KB cells at 20 uM by modified MTT assay; type: functional, cell-based
Daoy = assay: Cytotoxicity against human DaOY cells at 20 uM by modified MTT assay; type: functional, cell-based
WiDr = assay: Cytotoxicity against human WiDr cells at 20 uM by modified MTT assay; type: functional, cell-based
[1] = tested on: Radical scavenging activity; assay: Antioxidant activity assessed as DPPH radical scavenging activity after 30 mins by ELISA; type: functional
Summary of the method: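 Sample (200-3.125 µg/mL) or quercetin (25-3.125 µg/mL), 120 µL, mixed with 30 µL of 0.75 mM DPPH in methanol. Shaken in the dark at room temperature for 30 min, then absorbance read at 517 nm. Methanol in place of sample served as negative control. ED50 is the concentration giving 50% reduction of DPPH radicals.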

[2] = Cytotoxicity against mouse RAW264.7 cells assessed as cell viability by modified MTT assay; type: cell-based; set-up: concentration or dose not given beside the values; conditions: read-out: Activity
Summary of the method: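 RAW264.7 cells after the same LPS (1 µg/mL) and compound (0-20 µg/mL) 24 h exposure used for NO measurement. MTT (5 mg/mL stock in PBS, 10 µL per 100 µL culture) added for 4 h at 37 °C. Formazan dissolved in DMSO and read at 550 nm. Untreated cells taken as 100% viability.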

| SMILES | IC50 (RAW264.7) [µM] | Activity (HeLa) | Activity (KB) | Activity (Daoy) | Activity (WiDr) | ED50 [1] | viability [2] [%] |
| --- | --- | --- | --- | --- | --- | --- | --- |
| C[C@@H]1O[C@@H](O[C@H]2[C@H](Oc3c(-c4ccc(O)c(O)c4)oc4cc(O)cc(O)c4c3=O)O[C@@H](C)[C@H](O)[C@H]2O)[C@H](O)[C@H](O)[C@H]1O | 32.9 | inactive | inactive | inactive | inactive | 16.6 µM | > 80 |
| C[C@@H]1O[C@@H](O[C@H]2C(Oc3c(-c4ccc(O)cc4)oc4cc(O)cc(O)c4c3=O)O[C@@H](C)[C@H](O)[C@H]2O)[C@H](O)[C@H](O)[C@H]1O (stereo partly specified) | 40.1 | inactive | inactive | inactive | inactive |  | > 80 |
| O=c1c(O)c(-c2ccc(O)cc2O)oc2cc(O[C@@H]3O[C@H](CO)[C@@H](O)[C@H](O)[C@H]3O)cc(O)c12 | 39.1 | inactive | inactive | inactive | inactive | 22.2 µM | > 80 |
| CC1(C)[C@@H](O)CC[C@]2(C)C3=C(CC[C@@H]12)CO[C@H](C1=CCOC1=O)C3 | 12.2 | inactive | inactive | inactive | inactive |  | > 80 |
| C[C@@H]1O[C@@H](O[C@H]2[C@H](O[C@H]3CC[C@]4(C)C5=C(CC[C@H]4C3(C)C)CO[C@H](C3=CCOC3=O)C5)O[C@H](CO)[C@@H](O)[C@@H]2O)[C@H](O)[C@H](O)[C@H]1O [ALPINDENOSIDE A] | 34.2 | inactive | inactive | inactive | inactive | > 200 µg/mL | > 80 |
| C[C@@H]1O[C@@H](O[C@H]2[C@H](O[C@H]3CC[C@]4(C)C5=C(CC[C@H]4C3(C)C)CO[C@@H](C3=CCOC3=O)C5)O[C@H](CO)[C@@H](O)[C@@H]2O)[C@H](O)[C@H](O)[C@H]1O [ALPINDENOSIDE B] | 49.3 | inactive | inactive | inactive | inactive | > 200 µg/mL | > 80 |
| C[C@@H]1O[C@@H](O[C@H]2[C@H](O[C@H]3CC[C@]4(C)[C@@H]5C[C@H](C6=CCOC6=O)OC(O)[C@@H]5CC[C@H]4C3(C)C)O[C@H](CO)[C@@H](O)[C@@H]2O)[C@H](O)[C@H](O)[C@H]1O (stereo partly specified) [ALPINDENOSIDE C] | 38 | inactive | inactive | inactive | inactive | > 200 µg/mL | > 80 |
| CC(=O)OC[C@H]1O[C@@H](O[C@H]2CC[C@]3(C)[C@H]4C[C@H](C5=CCOC5=O)OC(O)[C@@H]4CC[C@H]3C2(C)C)[C@H](O[C@@H]2O[C@@H](C)[C@H](O)[C@@H](O)[C@H]2O)[C@@H](O)[C@@H]1O (stereo partly specified) [ALPINDENOSIDE D] | 30 | inactive | inactive | inactive | inactive | > 200 µg/mL | > 80 |
| CC1(C)[C@@H](O)CC[C@]2(C)C3=C(CC[C@@H]12)CO[C@@H](C1=CCOC1=O)C3 [AULACOCARPINOLIDE] | 44.6 | inactive | inactive | inactive | inactive |  | > 80 |
| C=C(CO)[C@H]1C[C@@H]2[C@@H](CC[C@H]3C(C)(C)[C@@H](O[C@@H]4O[C@H](CO)[C@@H](O)[C@H](O)[C@H]4O[C@@H]4O[C@@H](C)[C@H](O)[C@@H](O)[C@H]4O)CC[C@]23C)[C@H]1O [NORALPINDENOSIDE A] | 31.8 | inactive | inactive | inactive | inactive | > 200 µg/mL | > 80 |
| C=C(C)[C@H]1C[C@@H]2[C@@H](CC[C@H]3C(C)(C)[C@@H](O[C@@H]4O[C@H](CO)[C@@H](O)[C@H](O)[C@H]4O[C@@H]4O[C@@H](C)[C@H](O)[C@@H](O)[C@H]4O)CC[C@]23C)[C@H]1O [NORALPINDENOSIDE B] | 44.3 | inactive | inactive | inactive | inactive | > 200 µg/mL | > 80 |
| O=c1c(O)c(-c2ccc(O)c(O)c2)oc2cc(O)cc(O)c12 [QUERCETIN] | 9.6 |  |  |  |  | 18 µM |  |
